# The entries come from a sample that favours hits as a whole.
# Diaphorase act = diaphorase activation or chemical reduction counter-screen; 190,000 compounds, 0.005% hits; Diaphorase/resazurin coupled assay, resorufin fluorescence, 16 min; hits give high values; 1 = vehicle wells, 0 = NADH-free wells; activation factor at 20 µM;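 active = diaphorase activity raised at least twofold by the compound at 20 µM; inactive = activation factor below 2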
#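 Material: purified diaphorase enzyme from Clostridium kluyveri; Also added: 0.114 mM NADH and 0.1 mM resazurin, final amounts; Doses: single compound dose of 20 µM, 1% DMSO final; Times: 16 min enzyme reaction, ambient temperature; Detection: resorufin fluorescence, excitation 544 nm, emission 590 nm; Measure: increased resorufin signal from activators or reducing compounds.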
# Redox H2O2 prof = compounds producing H2O2 with reducing agent – biochemical, NIH compound library profiling, artefact control for MLSCN library redox annotation, primary screen; DTT-dependent redox cycling H2O2, phenol red/HRP absorbance; 100% = 100 µM peroxide control, 0% = buffer; activation, % at 10 µM; 200,000 compounds, 0.03% hits;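 active = activation of at least 50% relative to the plate's high and low controls in the primary single-dose screen; inactive = activation below 50%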;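 note: compound incubated with DTT at 0.8 mM final as the reducing agent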
# PfGluPho inh = PfG6PD (Plasmodium falciparum) enzyme inhibition. PfGluPho enzyme, NADPH resazurin-diaphorase fluorescence. inhibition, % at 20 µM. 350,000 compounds, 0.78% hits;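 active = inhibition reaching at least a set limit at 20 µM in the primary screen, cut at about 59% in these data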;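 note: 0% = DMSO wells with substrate and 100% = DMSO wells lacking glucose-6-phosphate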
# Diaph inh CS = inhibits diaphorase or chemically oxidizes, flagging diaphorase assay artifacts. diaphorase resazurin-to-resorufin fluorescence, NADH, 16 min; bacterial (C. kluyveri) enzyme, not human. inhibition, % at 20 µM. 190,000 compounds, 0.69% hits;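 active = primary screen inhibition at 20 µM above a set limit, cut at about 50% in these data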;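 note: plate controls were DMSO with full reaction for no effect and wells lacking NADH for full effect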
#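 material = Clostridium kluyveri diaphorase enzyme | amount = 0.14 U/mL diaphorase, enzyme working solution | schedule = incubation 16 min, room temperature | detection = fluorescence of resorufin formed from resazurin, Ex 544/Em 590 nm | benchmarks = positive control minus NADH, DMSO neutral control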
# G6PDH counter = inhibits Leuconostoc G6PDH, flagging false hits in G6PDH-based assays; 200,000 compounds, 0.12% hits; Purified L. mesenteroides G6PDH, diaphorase/resazurin coupled fluorescence, 45 min; AID 1020; inhibition, % at 5 µM
# Lmaj promast = inhibitors of Leishmania major promastigote growth; AID 1063; 200,000 compounds, 9% hits; inhibition, % at 10 µM; Leishmania major promastigotes, resazurin fluorescence viability;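 note: promastigotes grown with compound for 44 hours at 28 °C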
# Active calls of the source: *; x = not tested or not shown. Cut-off read from the data, not from the text of the source, unless noted: active = inhibition above about 50%; inactive = the rest.
SMILES,Diaphorase act,Redox H2O2 prof,PfGluPho inh,Diaph inh CS,G6PDH counter,Lmaj promast
CC(Nc1nc(-c2ccccc2O)nc2ccccc12)c1ccccc1 (stereo not given),x,x,12,x,x,x
CCOC(=O)C1(Cc2ccccc2)CCN(Cc2csc(C(C)=O)c2)CC1,1,11,26,4,10,86*
CC1CCN(Cc2ccc(-c3nnn(CC(=O)Nc4ccccc4Cl)n3)cc2)CC1,0.9,0,9,12,-5,64*
c1cnc(Oc2ccc(-c3nnco3)cc2)cn1,0.9,2,-8,5,3,8
CCCCn1c(=NC(=O)c2ccc3c(c2)OCO3)c(C#N)cc2c(=O)n3cccc(C)c3nc21,0.9,-3,-18,15,5,86*
O=C(/C=C/c1ccc(Cl)cc1)NCc1ccco1,0.9,0,34,13,4,51*
CCC(=O)N1CCc2cc(Br)cc(S(=O)(=O)NCCN3CCCC3)c21,x,x,-13,x,x,x
Cc1noc(NS(=O)(=O)c2ccc(NC(=O)CSc3nnc4c(n3)[nH]c3ccccc34)cc2)c1C,0.4,0,-10,65*,-2,57*
COc1cc(CNCCCO)ccc1OCC(=O)NC(C)(C)C,0.9,-1,14,6,2,-11
O=C(c1ccccc1)c1ccc2nc(-c3ccc(NC(=O)c4ccccc4Br)cc3)[nH]c2c1,0.9,-4,5,10,-6,97*
Cc1ccc(OCCC(=O)OCC(=O)Nc2ccccc2)cc1,x,x,-7,x,x,x
CCCCNC(=S)N1CCn2cccc2C1c1ccc(F)cc1 (stereo not given),0.9,-1,8,8,-5,52*
Cc1ccc(C(=O)NNC(=O)c2ccccc2)cc1S(=O)(=O)N1CCCCC1,x,x,-3,x,x,x
Cc1cc(OCCCCn2ccnc2)cc(C)c1Cl,1,0,-3,-3,6,99*
COc1ccc2c(c1OC)C(=O)OC2Nc1nc(-c2ccc(-c3ccccc3)cc2)cs1 (stereo not given),0.8,0,3,18,-8,52*
O=C(Nc1cccc(Cl)c1)OCc1cncs1,0.9,0,15,15,0,78*
CCCc1nc2ccc(NC(C)=O)cc2c(=O)n1Cc1ccc(Cl)cc1,0.8,-1,-11,21,3,83*
Cc1ccccc1N(CC(=O)N/N=C/c1ccc(Cl)cc1)C(=O)c1ccccc1,0.8,-2,14,22,5,68*
O=C(CNC(=O)C1COc2ccccc2O1)N/N=C/c1ccc(O)cc1O (stereo not given),0.9,0,-22,12,-17,98*
CCOC(=O)CCCCC(=O)c1[nH]c(=O)[nH]c1CSc1nnc2c3ccccc3n(C(C)C)c2n1,1,0,37,4,4,-2
Cc1ccc(Cn2c(=O)c3ccccc3n3nc(C)cc23)cc1,0.8,5,5,25,3,10
O=c1c2ccccc2nc2n1C(CSCc1ccc(Cl)cc1)CS2 (stereo not given),0.8,-3,49,17,-4,59*
C=CCNC(=O)C1CC1(c1cccc(C)c1)c1cccc(C)c1 (stereo not given),x,x,7,x,x,x
O=C(Nc1ccc2c(c1)OCO2)C(c1ccc(Cl)cc1)N1CCN(C(=O)c2ccco2)CC1 (stereo not given),0.8,2,16,22,-7,50*
CC(=O)Nc1ccc(NC(=O)c2cc([N+](=O)[O-])cc([N+](=O)[O-])c2)cc1,x,x,4,x,x,x
SMILES,Diaphorase act,Redox H2O2 prof,PfGluPho inh,Diaph inh CS,G6PDH counter,Lmaj promast
CCOC(=O)c1cc(-c2ccccc2)n(CC2CC(c3ccc(OC)cc3)=NO2)n1 (stereo not given),x,x,12,x,x,x
CC(=O)c1cc2c(cc1N/C(=N/S(=O)(=O)c1ccc(C)cc1)c1ccccc1)OCO2,0.9,0,7,8,1,59*
Fc1cccc2sc(Nc3nc4cc5c(cc4s3)OCCO5)nc12,0.9,0,0,13,2,49
CCCCC(=O)Nc1cnc(NC(=O)c2cccs2)cc1C,x,x,1,x,x,x
Cc1cccc(NC(=S)N(C)Cc2cn(C)c3ccccc23)c1,0.9,0,17,10,7,69*
O=C(NC1=NCCS1)c1sc2cc(Cl)cc(Cl)c2c1Cl,1,1,0,3,2,76*
NC(=N\N=Cc1ccco1)/C(N)=N/N=Cc1ccco1,x,x,4,x,x,x
CC(=O)N1c2ccc(S(=O)(=O)NCCC(=O)Nc3ccc(OC(F)(F)F)cc3)cc2CC1C (stereo not given),x,x,13,x,x,x
Cc1ccc2cc(C3CC(c4cccs4)=NN3S(C)(=O)=O)c(Cl)nc2c1 (stereo not given),x,x,-12,x,x,x
CNC[C@@H]1OCc2ccccc2-c2c(n(C)c3ccccc23)C(=O)N([C@H](C)CO)C[C@@H]1C,x,x,8,x,x,x
c1ccc(Nc2nc(N3CCCCC3)nc(N3CCNCC3)n2)cc1,1,0,22,-4,4,100*
Cc1ccc(-c2cc(C(F)F)nc(NCC3CCCO3)n2)cc1 (stereo not given),0.8,5,5,25,6,64*
CC(C)OC(=O)c1cccc(-c2ccc(C=O)o2)c1,1,0,-11,4,5,88*
Cc1scc(C(=O)N/N=C/c2ccc(OCC(C)C)cc2)c1C,0.9,0,-26,14,7,88*
CN(C)c1ccc(N=Nc2ccccc2C(=O)OCC(=O)N(C)c2ccccc2)cc1,0.8,1,-21,15,-47,11
CC(=O)NC(c1cc(Cl)c2cccnc2c1O)C(C)C (stereo not given),x,x,-20,x,x,x
CC(C(=O)Nc1ccc2c(c1)OCCO2)N1Cc2ccccc2C1=O (stereo not given),x,x,-3,x,x,x
CCCN(CCC)C(=O)NC1CC(=O)N(c2ccc(OC)cc2)C1 (stereo not given),1,0,-19,2,-8,-3
C[C@@H]1CN([C@H](C)CO)C(=O)c2cc(Br)cnc2O[C@@H]1CN(C)C(=O)C1CCOCC1,x,x,-6,x,x,x
CCCn1c2ccccc2c2cnn(CC(=O)N3CCN(C4CCCCC4)CC3)c(=O)c21,x,x,14,x,x,x
COc1ccc(-c2n[nH]c(C)c2-c2cnn(-c3ccccc3)c2)c(O)c1C,0.7,-4,-29,29,1,67*
CCOc1cc(/C=N\Nc2ncc(F)c(N3CCOCC3)n2)ccc1Oc1nc(Cl)ncc1F,x,x,14,x,x,x
Cc1cnccc1CN(C)Cc1cn(C)nc1-c1cccc(Cl)c1,0.5,0,-9,50*,6,8
CN1CCN(c2ccc(Cl)cc2NC(=O)CCN2C(=O)c3ccccc3C2=O)CC1,1.2,-1,11,-17,9,77*
O=[N+]([O-])c1ccccc1OCC(O)CN1CCN(CC(O)COc2ccccc2[N+](=O)[O-])CC1 (stereo not given),x,x,7,x,x,x
COc1cccc(NC(=O)Cc2cn(C)c3ccccc23)c1,0.9,0,4,7,-1,3
